# Experimental data collected from several papers.
SMILES,test,system,conditions,quantity,value
Cc1cccc(C(=O)n2ncc(=O)c3ccccc32)c1,chemical stability,aqueous buffer,pH 7.3,half-life,1.9 h
CC[C@H](C)[C@@H]1NC(=O)[C@@](C)(NC(=O)[C@H](CCCNC(=N)N)NC(=O)[C@H](CC(C)C)NC(=O)[C@@H](NC(=O)[C@H](CCC(N)=O)NC(=O)[C@H](CC(C)C)NC(C)=O)[C@@H](C)O)CCCC=CCCC[C@@](C)(C(=O)N[C@@H](CC(C)C)C(=O)N[C@@H](Cc2ccc3ccccc3c2)C(N)=O)NC(=O)[C@H](CCCNC(=N)N)NC(=O)[C@H](CCC(N)=O)NC1=O,,"male BALB/c mouse, plasma","subcutaneous, 10 mg/kg",AUC(0-inf),146 µg·h/mL
O=C(N1CCC(CNS(=O)(=O)c2ccc(Cl)cc2)CC1)n1cncn1,"chemical stability, HPLC",aqueous buffer,"167 µM, pH 7.4",half-life,0.993 h
N[C@@H](CSSC[C@H](N)C(=O)O)C(=O)O,,"Kunming mouse, plasma","oral, 100 mg/kg",bioavailability,25.6%
CCc1ccc(Cc2cc([C@@H]3O[C@H](CO)[C@@H](O)[C@H](O)[C@H]3O)cc3c2CCC3)cc1,,"male C57BL/6 mouse, plasma","oral, 1 mg/kg",bioavailability,89%
Cc1cccc(C(=O)n2nc(Cl)c(=O)c3ccccc32)c1,chemical stability,aqueous buffer,pH 7.3,half-life,0.642 h
C[C@]1(c2nc3c(C(N)=O)cccc3[nH]2)CCCN1,,"male rhesus monkey, plasma","oral, 5 mg/kg, single dose",Vd/F,38 L/kg
O=C(ON1C(=O)CCC1=O)N1CCC(CNS(=O)(=O)c2ccc(Cl)cc2)CC1,"chemical stability, HPLC",aqueous buffer,"167 µM, pH 7.4",half-life,1.21 h
